Assay results published in ChEMBL document CHEMBL5247578, “Effective synthesis of benzimidazoles-imidazo[1,2-a]pyrazine conjugates: A comparative study of mono-and bis-benzimidazoles for antitumor activity” (Eur J Med Chem, 2019).
Calls of active or inactive are those of the source. The calls are words filed in the database; no cut-off is given here.

Experiments:
DU-145 [1] = assay: Antiproliferative activity against human DU-145 cells assessed as cell growth at 0.00001 M incubated for 48 hrs by SRB assay relative to control; format: functional; conditions: read-out: Activity
Outline: (§1)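 NCI-60 five-dose screen (10^-4 to 10^-8 M). Cells grown in RPMI 1640 with 5% FBS and 2 mM L-glutamine, plated at 5,000-40,000 cells/well and preincubated 24 h. Drug given from DMSO stock, then 48 h at 37 °C, 5% CO2. For adherent lines, cells fixed with cold TCA, SRB-stained and read at 515 nm. Percent growth taken against time-zero and untreated control.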

SF-539 [2] = assay: Antiproliferative activity against human SF-539 cells assessed as cell growth at 0.0000001 M incubated for 48 hrs by SRB assay relative to control; format: functional; conditions: dose 100 nM, read-out: Activity
M14 = assay: Antiproliferative activity against human M14 cells assessed as cell growth at 0.000001 M incubated for 48 hrs by SRB assay relative to control; format: functional; conditions: read-out: Activity
SF-539 [3] = assay: Growth inhibition against human SF-539 cells assessed as total growth inhibitory concentration incubated for 48 hrs by sulforhodamine B assay; format: functional
DU-145 [4] = assay: Antiproliferative activity against human DU-145 cells assessed as cell growth at 0.000001 M incubated for 48 hrs by SRB assay relative to control; format: functional; conditions: read-out: Activity; outline: as §1
TK-10 = assay: Antiproliferative activity against human TK-10 cells assessed as cell growth at 0.00001 M incubated for 48 hrs by SRB assay relative to control; format: functional; conditions: read-out: Activity
RPMI-8226 [5] = assay: Antiproliferative activity against human RPMI-8226 cells assessed as cell growth inhibition by measuring lethal concentration incubated for 48 hrs by sulforhodamine B assay; format: functional; conditions: read-out: LC50 (the source's name)
786-0 = assay: Antiproliferative activity against human 786-0 cells assessed as cell growth at 0.00001 M incubated for 48 hrs by SRB assay relative to control; format: functional; conditions: read-out: Activity
Outline: (§2)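 NCI-60 five-dose screen over 10^-4–10^-8 M (10-fold dilutions). Cells grown in RPMI 1640 with 5% FBS and 2 mM L-glutamine, seeded at 5,000–40,000 cells/well and preincubated 24 h. Drug from DMSO stock, 48 h at 37 °C, 5% CO2. Adherent cells TCA-fixed and stained with 0.4% SRB; A515 read. Percent growth = (Ti−Tz)/(C−Tz)×100, or (Ti−Tz)/Tz×100 when Ti<Tz.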

EKVX = assay: Antiproliferative activity against human EKVX cells assessed as cell growth at 0.0000001 M incubated for 48 hrs by SRB assay relative to control; format: functional; conditions: dose 100 nM, read-out: Activity; outline: as §1
ACHN = assay: Antiproliferative activity against human ACHN cells assessed as cell growth at 0.00000001 M incubated for 48 hrs by SRB assay relative to control; format: functional; conditions: dose 10 nM, read-out: Activity; outline: as §2
PC-3 = assay: Growth inhibition against human PC-3 cells incubated for 48 hrs by sulforhodamine B assay; format: functional
UO-31 [6] = assay: Antiproliferative activity against human UO-31 cells assessed as cell growth at 0.00001 M incubated for 48 hrs by SRB assay relative to control; format: functional; conditions: read-out: Activity
UO-31 [7] = assay: Antiproliferative activity against human UO-31 cells assessed as cell growth at 0.000001 M incubated for 48 hrs by SRB assay relative to control; format: functional; conditions: read-out: Activity
NCI-H460 = assay: Antiproliferative activity against human NCI-H460 cells assessed as cell growth at 0.0001 M incubated for 48 hrs by SRB assay relative to control; format: functional; conditions: read-out: Activity
IGROV-1 = assay: Antiproliferative activity against human IGROV-1 cells assessed as cell growth at 0.0000001 M incubated for 48 hrs by SRB assay relative to control; format: functional; conditions: dose 100 nM, read-out: Activity
A498 = assay: Antiproliferative activity against human A498 cells assessed as cell growth at 0.00001 M incubated for 48 hrs by SRB assay relative to control; format: functional; conditions: read-out: Activity; outline: as §2
MOLT-4 = assay: Growth inhibition against human MOLT-4 cells assessed as total growth inhibitory concentration incubated for 48 hrs by sulforhodamine B assay; format: functional
NCI-H23 [8] = assay: Growth inhibition against human NCI-H23 cells assessed as total growth inhibitory concentration incubated for 48 hrs by sulforhodamine B assay; format: functional
MCF7 = assay: Growth inhibition against human MCF7 cells incubated for 48 hrs by sulforhodamine B assay; format: functional
SR [9] = assay: Antiproliferative activity against human SR cells assessed as cell growth at 0.000001 M incubated for 48 hrs by SRB assay relative to control; format: functional; conditions: read-out: Activity
SF-268 [10] = assay: Antiproliferative activity against human SF-268 cells assessed as cell growth at 0.00000001 M incubated for 48 hrs by SRB assay relative to control; format: functional; conditions: dose 10 nM, read-out: Activity
SR [11] = assay: Antiproliferative activity against human SR cells assessed as cell growth at 0.00001 M incubated for 48 hrs by SRB assay relative to control; format: functional; conditions: read-out: Activity
SN12C = assay: Antiproliferative activity against human SN12C cells assessed as cell growth at 0.0000001 M incubated for 48 hrs by SRB assay relative to control; format: functional; conditions: dose 100 nM, read-out: Activity
SNB-75 [12] = assay: Growth inhibition against human SNB-75 cells incubated for 48 hrs by sulforhodamine B assay; format: functional
Calf thymus DNA = assay: Binding affinity to calf thymus DNA assessed as intercalation by measuring decrease in DNA intensity by circular dichroism spectroscopy; format: nucleic-acid assay; conditions: Bos taurus
SNB-75 [13] = assay: Antiproliferative activity against human SNB-75 cells assessed as cell growth at 0.0000001 M incubated for 48 hrs by SRB assay relative to control; format: functional; conditions: dose 100 nM, read-out: Activity
SW-620 = assay: Antiproliferative activity against human SW620 cells assessed as cell growth at 0.0000001 M incubated for 48 hrs by SRB assay relative to control; format: functional; conditions: dose 100 nM, read-out: Activity
Hs-578T = assay: Growth inhibition against human Hs-578T cells assessed as total growth inhibitory concentration incubated for 48 hrs by sulforhodamine B assay; format: functional
RPMI-8226 [14] = assay: Growth inhibition against human RPMI-8226 cells assessed as total growth inhibitory concentration incubated for 48 hrs by sulforhodamine B assay; format: functional
NCI-H23 [15] = assay: Antiproliferative activity against human NCI-H23 cells assessed as cell growth at 0.0000001 M incubated for 48 hrs by SRB assay relative to control; format: functional; conditions: dose 100 nM, read-out: Activity
NCI-H226 = assay: Antiproliferative activity against human NCI-H226 cells assessed as cell growth at 0.000001 M incubated for 48 hrs by SRB assay relative to control; format: functional; conditions: read-out: Activity
MDA-MB-231 [16] = assay: Antiproliferative activity against human MDA-MB-231 cells assessed as cell growth at 0.0001 M incubated for 48 hrs by SRB assay relative to control; format: functional; conditions: read-out: Activity
SF-268 [17] = assay: Growth inhibition against human SF-268 cells incubated for 48 hrs by sulforhodamine B assay; format: functional
MDA-MB-231 [18] = assay: Antiproliferative activity against human MDA-MB-231 cells assessed as cell growth at 0.0000001 M incubated for 48 hrs by SRB assay relative to control; format: functional; conditions: dose 100 nM, read-out: Activity
BT-549 = assay: Antiproliferative activity against human BT-549 cells assessed as cell growth at 0.00001 M incubated for 48 hrs by SRB assay relative to control; format: functional; conditions: read-out: Activity; outline: as §2
MDA-MB-468 = assay: Antiproliferative activity against human MDA-MB-468 cells assessed as cell growth at 0.000001 M incubated for 48 hrs by SRB assay relative to control; format: functional; conditions: read-out: Activity

SMILES | growth at 10 µM (DU-145 [1]) | growth at 0.1 µM (SF-539 [2]) | growth at 1 µM (M14) | TGI (SF-539 [3]) | growth at 1 µM (DU-145 [4]) | growth at 10 µM (TK-10) | CC50 (RPMI-8226 [5]) | growth at 10 µM (786-0) | growth at 0.1 µM (EKVX) | growth at 0.01 µM (ACHN) | GI50 (PC-3) | growth at 10 µM (UO-31 [6]) | growth at 1 µM (UO-31 [7]) | growth at 100 µM (NCI-H460) | growth at 0.1 µM (IGROV-1) | growth at 10 µM (A498) | TGI (MOLT-4) | TGI (NCI-H23 [8]) | GI50 (MCF7) | growth at 1 µM (SR [9]) | also measured
COc1ccc(-c2cn3ccnc3c(-c3ccc4ncn(C5CCCCC5)c4c3)n2)cc1 | 14% | 97% | 38% | 2490 nM | 51% | 13% | > 100000 nM | -32% | 89% | 93% | 621 nM | 14% | 55% | 5% | 90% | 8% | > 100000 nM | > 100000 nM | 640 nM | 48% | growth at 0.01 µM (SF-268 [10]): 96%; growth at 10 µM (SR [11]): 9%; growth at 0.1 µM (SN12C): 100%; GI50 (SNB-75 [12]): 733 nM; Activity (Calf thymus DNA): Active; growth at 0.1 µM (SNB-75 [13]): 82%; growth at 0.1 µM (SW-620): 99%; TGI (Hs-578T): 49300 nM; TGI (RPMI-8226 [14]): > 100000 nM; growth at 0.1 µM (NCI-H23 [15]): 95%; growth at 1 µM (NCI-H226): 73%; growth at 100 µM (MDA-MB-231 [16]): 19%; GI50 (SF-268 [17]): 2380 nM; growth at 0.1 µM (MDA-MB-231 [18]): 101%; growth at 10 µM (BT-549): -18%; growth at 1 µM (MDA-MB-468): 47%
c1ccc(Cn2cnc3ccc(-c4nc(-c5ccc6c(c5)ncn6C5CCCCC5)cn5ccnc45)cc32)cc1 | 4% | 92% | 65% | 2600 nM | 93% | 11% | > 100000 nM | 4% | 91% | 96% | 1970 nM | -40% | 78% | -24% | 93% | -79% | > 100000 nM | 4490 nM | 2720 nM | 63% | growth at 0.01 µM (SF-268 [10]): 96%; growth at 10 µM (SR [11]): 5%; growth at 0.1 µM (SN12C): 101%; GI50 (SNB-75 [12]): 1190 nM; Activity (Calf thymus DNA): Active; growth at 0.1 µM (SNB-75 [13]): 82%; growth at 0.1 µM (SW-620): 105%; TGI (Hs-578T): > 100000 nM; TGI (RPMI-8226 [14]): 4500 nM; growth at 0.1 µM (NCI-H23 [15]): 93%; growth at 1 µM (NCI-H226): 95%; growth at 100 µM (MDA-MB-231 [16]): -31%; GI50 (SF-268 [17]): 2480 nM; growth at 0.1 µM (MDA-MB-231 [18]): 98%; growth at 10 µM (BT-549): -82%; growth at 1 µM (MDA-MB-468): 89%
